The source of these data is ChEMBL document CHEMBL3632592, “Identification of Highly Promising Antioxidants/Neuroprotectants Based on Nucleoside 5'-Phosphorothioate Scaffold. Synthesis, Activity, and Mechanisms of Action” (J Med Chem, 2015).

Active and inactive are the calls of the source. No cut-off for these calls is given here.

The nature of data set [1]: Metal chelating activity assessed as inhibition of Fe2+-ferrozine complex formation after 10 mins. Format: physicochemical. The procedure, abridged: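 Competitive ferrozine assay. FeSO4 (final 10 µM) and ferrozine (final 20 µM) are mixed with nucleotide in DDW at final 25–200 µM and agitated 10 min at room temperature. Absorbance of the Fe(II)-ferrozine complex is read at 562 nm with and without compound, and inhibition of complex formation is calculated. Three experiments, mean ± S.D.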

Data set [2] is described as follows: Antioxidant activity assessed as ABTS radical scavenging activity after 7 mins. Format: physicochemical. The procedure, abridged:
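ABTS radical cation made from 7 mM ABTS with 2.45 mM persulfate (final), kept in the dark at room temperature 12–16 h. It was then diluted in water pH 7.4 to A734 0.80 and mixed with compound or Trolox standard (final 0–60 µM). A734 was read at 7 min. Percent inhibition plotted against concentration; at least three runs, in triplicate.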

In another data set the target is P2Y purinoceptor 1 (Homo sapiens, UniProt P47900). Put plainly: Agonist activity at GFP-tagged human P2Y1R transfected in human 1321N1 cells assessed as increase in intracellular Ca2+ level by fura 2/AM probe-based fluorescence assay. Format: functional, cell-based.
For the next data set, the target named is T1, P2Y purinoceptor 11 (Homo sapiens, UniProt Q96G91).
T1 sequence (Q96G91 whole entry): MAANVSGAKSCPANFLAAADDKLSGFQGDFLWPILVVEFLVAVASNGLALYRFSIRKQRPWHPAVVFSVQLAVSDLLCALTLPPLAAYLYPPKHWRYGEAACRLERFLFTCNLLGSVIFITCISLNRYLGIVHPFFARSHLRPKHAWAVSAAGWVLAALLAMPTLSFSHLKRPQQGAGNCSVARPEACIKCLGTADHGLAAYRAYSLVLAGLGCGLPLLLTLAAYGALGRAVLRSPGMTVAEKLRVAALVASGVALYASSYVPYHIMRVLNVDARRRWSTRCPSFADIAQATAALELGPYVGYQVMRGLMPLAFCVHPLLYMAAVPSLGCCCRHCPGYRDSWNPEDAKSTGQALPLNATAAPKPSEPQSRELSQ
In words: Agonist activity at GFP-tagged human P2Y11R transfected in human 1321N1 cells assessed as increase in intracellular Ca2+ level by fura 2/AM probe-based fluorescence assay. Format: functional, cell-based.

The subject of data set [3] is PC-12.
A short description of data set [4]: Antioxidant activity assessed as inhibition of Fe2+-induced DMPO-OH adduct formation from H2O2 preincubated for 30 secs followed by DMPO/H2O2 addition measured after 150 secs by ESR analysis. Format: physicochemical. The method in brief: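 Fenton/ESR spin trapping: 1 mM ammonium iron(II) sulfate was added to 5–500 µM compound, then Tris buffer pH 7.4 (final pH 7.2–7.4). After 30 s, 100 mM DMPO and 100 mM H2O2 were added (stock concentrations). The ESR spectrum was recorded 150 s after H2O2, at room temperature. DMPO-OH adduct expressed as % of control containing FeSO4, H2O2 and DMPO only.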

Data set [5] relates to PC-12. In words: cells. To be noted: Rattus norvegicus, PC-12, 1 h.
Data set [6] relates to Cerebral cortex neuron. In words: Neuroprotective activity against Fe2+-induced oxidative damage in rat primary cortical neurons assessed as cell viability at 0.01 to 25 uM after 24 hrs by MTT assay. Format: functional, cell-based. The procedure, abridged:
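Rat (1-day-old) cortical neurons were grown serum-free in DMEM/F12 with B-27 on poly-ornithine, treated with Ara-C and cultured 5 d. Cells were pretreated with nucleotide (0.01–25 µM), then exposed to FeSO4 3 µM final for 24 h. MTT 1 mg/mL was added for 2 h at 37 °C, formazan dissolved in DMSO, A550 read. Viability given as % of vehicle control; three independent experiments in triplicate.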

Data set [7] in a line: Half life of the compound in RPMI-1640 medium at 37 degC by HPLC analysis. Format: ADME. The procedure, abridged: (§1)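 Nucleotides were incubated in human blood serum or RPMI-1640 at 37 °C for 0.5–24 h. Hydrolysis was followed by the change in HPLC peak integration of each analogue over time, and half-life was derived from this.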
Data set [8] can be described thus: Half life in human serum at 37 degC by HPLC analysis. Format: ADME, cell-free. The method in brief:
as §1

The subject of the next data set is NTERA2. Put plainly: Antioxidant activity in human NTERA2 cells assessed as inhibition of Fe2+-induced reactive oxygen species formation at 0.01 to 25 uM after 1 hr by DCFH-DA dye-based fluorometric analysis in presence of P2Y1R antagonist MRS2179. Format: functional, cell-based. The procedure, abridged:
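Ntera-2 cells (DMEM, seeded 24 h) were preincubated 20 min with 40 µM P2Y1 antagonist MRS2179. They were then loaded with DCFH-DA and treated with compound at 0.01–25 µM, with oxidation started by FeSO4 (final 0.16 µM). DCF fluorescence 485/530 nm, 1 h at 37 °C. Three independent experiments in triplicate.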

The test system of data set [9] is PC-12. In words: Antioxidant activity in rat PC12 cells assessed as inhibition of Fe2+-induced reactive oxygen species formation at 0.01 to 25 uM after 1 hr by DCFH-DA dye-based fluorometric analysis in presence of P2Y12R antagonist 2-MeS-AMP. Format: functional, cell-based. The method in brief:
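PC12 cells (DMEM, seeded 24 h) were preincubated 20 min with 50 µM P2Y12 antagonist 2-MeS-AMP. They were then loaded with DCFH-DA, given test compound at 0.01–25 µM, and oxidised with FeSO4 (final 0.16 µM). DCF fluorescence 485/530 nm over 1 h at 37 °C. ROS inhibition compared with no-antagonist control; three independent experiments in triplicate.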

Data set [10] has as its system Cerebral cortex neuron. Put plainly: Neuroprotective activity against Fe2+-induced morphological changes in rat primary cortical neurons at 0.2 to 100 uM after 24 hrs by light microscopic analysis. Format: functional, cell-based. The procedure, abridged: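 Primary rat cortical neurons were exposed to 3 µM FeSO4 for 24 h, with compound at 0.2, 5 and 100 µM. Morphology (cell number, extensions, cytoskeleton) was examined by light microscopy at 100×.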

Chain of P2Y purinoceptor 1 (P47900 whole entry): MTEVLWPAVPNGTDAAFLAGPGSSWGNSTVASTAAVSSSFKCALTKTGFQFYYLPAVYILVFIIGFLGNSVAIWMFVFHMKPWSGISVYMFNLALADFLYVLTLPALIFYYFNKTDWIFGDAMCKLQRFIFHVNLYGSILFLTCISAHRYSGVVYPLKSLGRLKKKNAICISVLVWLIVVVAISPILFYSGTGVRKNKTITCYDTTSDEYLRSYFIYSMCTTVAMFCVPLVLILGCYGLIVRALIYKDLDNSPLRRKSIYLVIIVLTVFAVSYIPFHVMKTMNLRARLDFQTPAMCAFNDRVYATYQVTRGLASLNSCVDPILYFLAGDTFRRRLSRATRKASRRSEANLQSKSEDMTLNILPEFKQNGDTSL

For orientation: IC50 means the concentration needed to halve the response being measured. For `Cc1c(C)c2c(c(C)c1O)CCC(C)(C(=O)O)O2` (stereo not drawn) [TROLOX], the IC50 is 150 µM in [1] and 18 µM in data set [2].
In general, EC50 refers to the concentration that produces a half-maximal response. Take `Nc1nc(Cl)nc2c1ncn2[C@@H]1O[C@H](COP(=O)(S)OP(=O)(O)OP(=O)(O)O)[C@@H](O)[C@H]1O` (stereo in doubt; 9B): the results for the concentration giving a half-maximal response (EC50) on P2Y purinoceptor 1 and on P2Y purinoceptor 11 were 0.88 µM and 1.1 µM, respectively. The values for the IC50 (in the data set on PC-12 [3]; in [4]; in data set [2]) were 100 µM, 27 µM and 24 µM, respectively.
In the case of `Nc1nc(Cl)nc2c1ncn2[C@@H]1O[C@H](COP(=O)(S)OP(=O)(O)O)[C@@H](O)[C@H]1O` (stereo in doubt; 8A), the figures for the IC50 (in the data set with PC-12 [5]; in data set [4]; in [2]) were 0.2 µM, 36 µM and 11 µM, respectively. Moreover, the EC50 on P2Y purinoceptor 1 came to 0.03 µM; at P2Y purinoceptor 11, 1.4 µM.
Turning to `Nc1ncnc2c1ncn2[C@@H]1O[C@H](COP(=O)(O)OP(=O)(O)S)[C@@H](O)[C@H]1O` (stereo partly drawn), the IC50 with PC-12 [5] came out at 20 µM; in data set [4] it was 19 µM; in data set [1] it was 85 µM; in [2], 15 µM. The EC50 at P2Y purinoceptor 1 is 1.27 µM; at P2Y purinoceptor 11, 32.7 µM.
For the molecule `O=C(O)CN(CCN(CC(=O)O)CC(=O)O)CCN(CC(=O)O)CC(=O)O` [PENTETIC ACID], the IC50 in [1] was 90 µM.
`Nc1ncnc2c1ncn2[C@@H]1O[C@H](COP(=O)(O)OP(=O)(O)OP(=O)(O)O)[C@@H](O)[C@H]1O` [ADENOSINE TRIPHOSPHATE]: in [2], the IC50 was 60 µM.
Turning to `CSc1nc(N)c2ncn([C@@H]3O[C@H](COP(=O)(S)OP(=O)(O)O)[C@@H](O)[C@H]3O)c2n1` (stereo in doubt; 7B), the outcome with Cerebral cortex neuron [6] was Active.
As a reminder, the half-life is the time in which the quantity being followed falls by half. With `Nc1ncnc2c1ncn2[C@@H]1O[C@H](COP(=O)(S)OP(=O)(O)O)[C@@H](O)[C@H]1O` (stereo in doubt; 6A), the IC50 in the data set with PC-12 [5] was determined as 38 µM; in data set [4], 31 µM; in [2] it was 20 µM. In addition, the half-life in data set [7] and in data set [8] was 14.5 h each time. Further, the EC50 on P2Y purinoceptor 1 was found to be 0.08 µM; on P2Y purinoceptor 11 it was 4.5 µM.
For the molecule `Nc1nc(Cl)nc2c1ncn2[C@@H]1O[C@H](COP(=O)(S)OP(=O)(O)OP(=O)(O)O)[C@@H](O)[C@H]1O` (stereo in doubt; 9A), the results for the IC50 (with PC-12 [5]; in data set [4]; in data set [2]) were 106 µM, 37 µM and 25 µM, respectively. Moreover, the EC50 at P2Y purinoceptor 1 was found to be 0.73 µM; at P2Y purinoceptor 11, 9.1 µM.
Turning to `Nc1nc(Cl)nc2c1ncn2[C@@H]1O[C@H](COP(=O)(O)OP(=O)(O)S)[C@@H](O)[C@H]1O` (stereo partly drawn), the half-maximal inhibitory concentration (IC50) stood at 5 µM with PC-12 [5], 21 µM in [4] and 13 µM in data set [2]. Also, the values for the EC50 on P2Y purinoceptor 1 and at P2Y purinoceptor 11 were 0.09 µM and 1 µM, respectively.
As for `O=C(O)CC(O)(CC(=O)O)C(=O)O` [CITRIC ACID], in data set [1], the IC50 was 300 µM.
`Nc1nc(Cl)nc2c1ncn2[C@@H]1O[C@H](COP(=O)(S)OP(=O)(O)O)[C@@H](O)[C@H]1O` (stereo in doubt; 8B): the EC50 on P2Y purinoceptor 1 came to 1.5 µM; at P2Y purinoceptor 11 it was 0.5 µM. For the same molecule, the IC50 was determined as 0.11 µM in the data set with PC-12 [3], 39 µM in [4] and 12 µM in [2].
With `CSc1nc(N)c2ncn([C@@H]3O[C@H](COP(=O)(S)OP(=O)(O)O)[C@@H](O)[C@H]3O)c2n1` (stereo in doubt; 7A), the inhibition result in the data set on NTERA2 and with PC-12 [9] was “inactive” each time. Besides, the result with Cerebral cortex neuron [10] was Active.
Take `O=C(O)CN(CCN(CC(=O)O)CC(=O)O)CC(=O)O` [EDETIC ACID]: the IC50 in [4] came out at 54 µM.
Take `Nc1ncnc2c1ncn2[C@@H]1O[C@H](COP(=O)(S)OP(=O)(O)O)[C@@H](O)[C@H]1O` (stereo in doubt; 6B): the EC50 is 0.13 µM at P2Y purinoceptor 1 and 8.7 µM at P2Y purinoceptor 11. For the same molecule, the IC50 in the data set on PC-12 [3] was 39 µM; in [4], 36 µM; in [2], 22 µM.
Consider `CSc1nc(N)c2ncn([C@@H]3O[C@H](COP(=O)(O)OP(=O)(O)S)[C@@H](O)[C@H]3O)c2n1` (stereo partly drawn), for which the IC50 in the data set on PC-12 [5] is 12 µM; in data set [4], 21 µM; in [2], 15 µM. Also, the EC50 on P2Y purinoceptor 1 turned out to be 0.037 µM; on P2Y purinoceptor 11, 0.9 µM.
